Experimental data published in ChEMBL document CHEMBL1143402 (PLoS Med, 2006).

Columns and labels:
Format in all cases: ADME, organism-based
[1] = tested on: Mycobacterium tuberculosis variant bovis; experiment: Drug metabolism in Mycobacterium bovis BCG Tokyo assessed as cell pellet [14C]OPC-67683 metabolite level after 48 hrs by scintillation counting
Procedure, shortened: (§1)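 ^14C-labelled drug (0.5 mg/ml stock) added 15 µl to 585 µl 7H9/TN-ADC culture, incubated 48 h. Acetonitrile (2 volumes) added, then centrifuged. Supernatant counted by scintillation; pellet dissolved in 2 M NaOH, 1 h at 60 °C, then counted. DPM expressed relative to broth control supernatant.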

[2] = tested on: Mycobacterium tuberculosis variant bovis; experiment: Drug metabolism in Mycobacterium bovis BCG Tokyo assessed as cell supernatant [14C]OPC-67683 metabolite level after 48 hrs by scintillation counting; procedure, shortened: as §1
[3] = tested on: Mycobacterium tuberculosis variant bovis; experiment: Drug metabolism in OPC-67683 resistant Mycobacterium bovis BCG Tokyo assessed as cell supernatant [14C]OPC-67683 metabolite level after 48 hrs by scintillation counting; procedure, shortened: as §1

C[C@]1(COc2ccc(N3CCC(Oc4ccc(OC(F)(F)F)cc4)CC3)cc2)Cn2cc([N+](=O)[O-])nc2O1
Activity [1]: 22%
Activity [2]: 82%
Activity [3]: 105%
